The text below walks through data of ChEMBL document CHEMBL4715918, “Syntheses and evaluation of acridone-naphthalimide derivatives for regulating oncogene PDGFR-β expression” (Bioorg Med Chem, 2021).

Each structure is given as a SMILES string.

Data set [1] is described as follows: Binding affinity to 5'-biotin-d [GCGTCCACCCTCCCTGCCCCGCCGCCCCCCCITCTCCCAGC]-3' i-motif DNA (unknown origin) assessed as change in melting temperature at 10 uM by CD spectroscopy. The method in brief:
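Oligomer 2 µM in BPES buffer pH 5.5, heated to 95 °C for 5 min, cooled slowly and held at 4 °C overnight. Ligand 10 µM. CD ellipticity followed at 288 nm from 25–95 °C (1 mm cuvette); Tm derived, ΔTm against DNA alone.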

In data set [2] the test system is MCF7. Briefly: Antitumour activity against human MCF7 cells xenografted in nude BALB/c mouse assessed as tumour growth inhibition at 5 mg/kg, ip administered for 34 days relative to control. The format is functional. The conditions noted are these: 816 h, time 34 day, read-out: TGI.
The subject of the next data set is Quadruplex DNA. As to the kind of experiment: Binding affinity to 5'-FAM-GGGAGAAGGGGGGGCGGCGGGGCAGGGAGGGTGGAC-TAMRA-3' G4-quadruplex DNA (unknown origin) assessed as stabilization G4-quadruplex structure by measuring increase in I585/I518 ratio by FRET assay. The format is nucleic-acid assay. The conditions noted are these: dose 2-10 equiv. A digest of the protocol: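 FRET probe dual-labelled FAM/TAMRA, annealed, 10 µM in 10 mM Tris-HCl pH 7.4 with 10 mM KCl; compound added in equal volume. Emission 500–700 nm recorded, corrected for compound signal in the same buffer; I585/I518 ratio compared.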

Data set [3] concerns MCF7. Briefly: Antitumour activity against human MCF7 cells xenografted in nude BALB/c mouse assessed as tumour volume at 10 mg/kg, ip administered for 34 days (reference value: 1530 mm3). To be noted: time 34 day. Format: functional. On the technique in general: A xenograft is tissue or cells of one species grown in another, often human tumour cells in immunodeficient mice.

Data set [4] is described as follows: Toxicity in nude BALB/c mouse xenografted with human MCF7 cells assessed as spleen weight at 2.5 to 10 mg/kg, ip administered for 34 days. Format: organism-based. The conditions noted are these: in vivo, 816 h, dose 2.5-10 mg/kg, time 34 day. A digest of the protocol:
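Nude BALB/c females bearing subcutaneous MCF-7 xenografts were dosed ip once daily for 34 days at 2.5, 5.0 or 10 mg/kg, with saline vehicle (100 µL) as control. Body weight was recorded every 2 days. After euthanasia by cervical dislocation, heart, liver, spleen and kidney were removed and weighed.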

Data set [5] in a line: Binding affinity to 5'-FAM-GCGTCCACCCTCCCTGCCCCGCCGCCCCCCCTTCTCCCAGC-TAMRA-3' i-motif DNA (unknown origin) at pH 5.5 assessed as unfolding i-motif structure.

As usually defined, the ΔTm is the shift of the melting midpoint relative to a reference. Turning to `Cc1ccc2c(c1)c(=O)c1cc(C(=O)NCCCN(C)CCCN3C(=O)c4cccc5c(N6CCN(C)CC6)ccc(c45)C3=O)ccc1n2-c1ccc(C(=O)NCCCN(C)CCCN2C(=O)c3cccc4c(N5CCN(C)CC5)ccc(c34)C2=O)cc1`, the ΔTm in data set [1] was -16.7 °C. Moreover, the inhibition in vivo at 5 mg/kg in the data set on MCF7 [2] came to 47.6%. For the same compound, the Activity result was “Dose-dependent effect” with Quadruplex DNA, 640.2 mm3 in the data set on MCF7 [3], “Non-Toxic” in data set [4] and “Dose-dependent effect” in data set [5].
